The record followed here is the M2OR odorant receptor database.

In the assay the target is T1, OR2W1 (Homo sapiens) (UniProt Q9Y3N9).
T1 sequence (whole entry): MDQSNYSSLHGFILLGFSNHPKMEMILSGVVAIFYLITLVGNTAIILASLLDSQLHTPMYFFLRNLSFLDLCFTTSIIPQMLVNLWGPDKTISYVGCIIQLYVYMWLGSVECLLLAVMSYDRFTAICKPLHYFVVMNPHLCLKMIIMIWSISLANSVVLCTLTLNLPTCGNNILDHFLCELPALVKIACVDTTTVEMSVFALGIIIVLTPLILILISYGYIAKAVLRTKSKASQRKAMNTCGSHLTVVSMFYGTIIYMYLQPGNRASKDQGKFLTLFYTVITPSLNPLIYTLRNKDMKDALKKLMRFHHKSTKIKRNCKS
As to conditions: stereoisomer not certain. In outline:
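Values were gathered from published papers (main text and supplementary material), with extra details requested from the original authors when needed, and checked for typos and inconsistencies. Each receptor–molecule pair is called responsive (active) if the original authors judged the measured signal statistically different from baseline, and non-responsive (inactive) otherwise. Assay methods varied by source, often transient mammalian cell-line luciferase assays. Recorded details include cell line, G-protein, co-transfected protein and tags.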
Take `C=CC(=O)CC=CCC`: the “odorant receptor agonist call” value is “inactive”.
The same measure for `CCCCC(C)CCC(=O)O` (stereo unspecified): “inactive”.
As for `CCC(C)C(=O)OC` (stereo unspecified), the entry is “inactive”; as for `CC(=O)CC(C)(C)S`, “inactive”.
In the case of `COc1nccnc1C(C)C`, the “odorant receptor agonist call” value was “inactive”.
Turning to `Cc1cccc(C)c1O`, the “odorant receptor agonist call” value is “inactive”.
The same measure for `O=C1CCOc2ccccc21`: “active”.
The same measure for `CCOC(=O)CCC(C)C`: “active”.
As for `CCCCCCCCCC(=O)[O-].[H+]`, the entry is “inactive”; as for `CCC=O`, “inactive”.
Regarding `CCCCOC=O`, the “odorant receptor agonist call” value was “active”.
Consider `CCCCCCCCS`, for which the “odorant receptor agonist call” value was “active”.
The same measure for `O=C(c1ccccc1)c1ccccc1`: “active”; for `CCCCC(=O)CC`: “active”.
The same measure for `Cc1occc1S`: “inactive”; for `CC(C)CC=O`: “inactive”.
With `CCCCCCCCC(=O)O`, the “odorant receptor agonist call” value is “active”.
As for `CC(=O)C(C)C(C)=O`, the entry is “inactive”; as for `Cc1c[nH]c2ccccc12`, “inactive”; as for `CCCc1ccc(O)c(OC)c1`, “inactive”.
As for `CCCCCCCC1CCCC(=O)O1` (stereo unspecified), the entry is “inactive”; as for `COc1cccc(OC)c1O`, “inactive”.
For `C=CCSC`, the “odorant receptor agonist call” value was “inactive”.
Consider `CCCC(O)CC(=O)OCC` (stereo unspecified), for which the “odorant receptor agonist call” value is “inactive”.
For the compound `CCCCCC1CCCC(=O)O1` (stereo unspecified), the “odorant receptor agonist call” value is “inactive”.
On to `CC=CC(=O)C(C)CC` (stereo unspecified), for which the “odorant receptor agonist call” value is “inactive”.
For the compound `CCCCC(=O)CC(C)=O`, the “odorant receptor agonist call” value was “active”.
As for `CSSc1ccoc1C`, the entry is “inactive”.
As for `CCCCC(C)=O`, the entry is “active”; as for `CCC=CCC=O`, “inactive”; as for `CCC(C)CCC(=O)[O-]` (stereo unspecified), “active”.
As for `CCCCC(CC)CCC(=O)O` (stereo unspecified), the entry is “inactive”; as for `C=Cc1ccc(O)c(OC)c1`, “inactive”; as for `CCCCC(=O)O`, “inactive”.
As for `CCCC=CC=O`, the “odorant receptor agonist call” value is “inactive”.
The same measure for `COc1ccc2ccc(=O)oc2c1`: “inactive”.
